In brackets after ≈: the same amount, converted by molar mass. Activity calls are given as the source filed them. The rule behind the calls is not given here.
Key:
[1] = tested on: Staphylococcus aureus; assay: Bacteriostatic activity against Staphylococcus aureus ATCC 29213 at 2 times MIC; format: functional, organism-based
[2] = tested on: Escherichia coli; assay: Antimicrobial activity against Escherichia coli OC2605 by broth microdilution method; format: functional
Procedure, shortened: (§1)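 CLSI broth microdilution MIC; strains from the sponsor's in-house collection.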

[3] = tested on: Enterococcus faecium; assay: Antimicrobial activity against Enterococcus faecium OC3312 by broth microdilution method; format: functional
Procedure, shortened: (§2)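 MICs by CLSI broth microdilution. Where polymyxin B nonapeptide was included, it was present at 2 μg/ml alongside the test compound.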

[4] = tested on: Escherichia coli; assay: Antimicrobial activity against Escherichia coli OC9040 by broth microdilution method; format: functional; procedure, shortened: as §2
[5] = tested on: Staphylococcus aureus; assay: Inhibition of Staphylococcus aureus ATCC 29213 MurF assessed as UDP-MurNAc-pentapeptide product level at 4 times MIC by HPLC (reference value: 1 mAU)
Procedure, shortened: (§3)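 After 30 min, muropeptides were extracted and quantified by HPLC peak area, normalized to the control. The HPLC detection limit was 12 mAU. Results are representative of two independent experiments.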

[6] = tested on: Staphylococcus aureus; assay: Inhibition of Staphylococcus aureus ATCC 29213 MurF assessed as UDP-MurNAc-pentapeptide product level at MIC by HPLC ([…])
[7] = tested on: Staphylococcus aureus; assay: Antimicrobial activity against methicillin-resistant Staphylococcus aureus OC2878 by broth microdilution method; format: functional; procedure, shortened: as §1
[8] = tested on: Staphylococcus aureus; assay: Antimicrobial activity against Staphylococcus aureus ATCC 29213 assessed as growth inhibition; format: functional, organism-based
[9] = tested on: Escherichia coli; assay: Antimicrobial activity against LPS-deffective Escherichia coli OC2530 by broth microdilution method; format: functional; procedure, shortened: as §2
[10] = tested on: Staphylococcus aureus; assay: Inhibition of Staphylococcus aureus ATCC 29213 MurF assessed as UDP-MurNAc-tripeptide substrate level at 2 times MIC by HPLC (reference value: 1 mAU); procedure, shortened: as §3
[11] = tested on: Staphylococcus aureus; assay: Antimicrobial activity against Staphylococcus aureus ATCC 29213 by broth microdilution method; format: functional; procedure, shortened: as §2
[12] = tested on: Staphylococcus aureus; assay: Antimicrobial activity against methicillin-resistant Staphylococcus aureus OC3726 by broth microdilution method; format: functional; procedure, shortened: as §1
[13] = tested on: Staphylococcus aureus; assay: Antimicrobial activity against Staphylococcus aureus ATCC 29213 assessed as cell lysis; format: functional, organism-based
[14] = tested on: Staphylococcus aureus; assay: Antimicrobial activity against Staphylococcus aureus OC4172 by broth microdilution method; format: functional; procedure, shortened: as §2
[15] = tested on: Enterococcus faecalis; assay: Antimicrobial activity against Enterococcus faecalis ATCC 29212 by broth microdilution method; format: functional; procedure, shortened: as §2
[16] = tested on: Escherichia coli; assay: Antimicrobial activity against Escherichia coli ATCC 25922 by broth microdilution method; format: functional; procedure, shortened: as §2
[17] = Inhibition of Escherichia coli MurF
[18] = tested on: Staphylococcus aureus; assay: Inhibition of Staphylococcus aureus ATCC 29213 MurF assessed as UDP-MurNAc-tripeptide substrate level at MIC by HPLC (reference value: 1 mAU); procedure, shortened: as §3
[19] = tested on: Staphylococcus aureus; assay: Inhibition of Staphylococcus aureus ATCC 29213 MurF assessed as UDP-MurNAc-tripeptide substrate level at 4 times MIC by HPLC (reference value: 1 mAU); procedure, shortened: as §3
[20] = tested on: Staphylococcus aureus; assay: Inhibition of Staphylococcus aureus ATCC 29213 MurF assessed as UDP-MurNAc-pentapeptide product level at 2 times MIC by HPLC (reference value: 1 mAU); procedure, shortened: as §3

COc1ccc2nc(OC)c([C@@H](c3ccccc3)[C@](O)(CCc3ccccc3)CCN(C)C)cc2c1
Activity [1]: Active
MIC [2]: > 32 µg/mL
MIC [3]: 8 µg/mL (≈ 16.5 µM)
MIC [4]: > 32 µg/mL
Activity (fold of control) [5]: 0.21
Activity (fold of control) [6]: 0.6
MIC [7]: 8 µg/mL (≈ 16.5 µM)
inhibition [8]: Dose-dependent effect
MIC [9]: 8 µg/mL (≈ 16.5 µM)
Activity (fold of control) [10]: > 38
MIC [11]: 8 µg/mL (≈ 16.5 µM)
MIC [12]: 8 µg/mL (≈ 16.5 µM)
Activity [13]: inactive
MIC [14]: 8 µg/mL (≈ 16.5 µM)
MIC [15]: 8 µg/mL (≈ 16.5 µM)
MIC [16]: > 32 µg/mL
IC50 [17]: 29 µM
Activity (fold of control) [18]: > 10
Activity (fold of control) [19]: > 67
Activity (fold of control) [20]: 0.34

Reference: ChEMBL document CHEMBL1671657, “MurF inhibitors with antibacterial activity: effect on muropeptide levels” (Antimicrob Agents Chemother, 2009)
